# Results from different studies.
# Compare with care: the assays were run in different laboratories.
# Observed: DPPH scavenging
SMILES,technique,tested at,inhibition [%]
Oc1ccc(Br)cc1C=NCCN1CCOCC1,absorbance,40 µM,10.1
Cc1ccc(C(C)C)cc1NC(=O)COC(=O)c1ccc(O)c(O)c1,,100 µg/mL,91.8
CCN(O)N=Nc1ccc(S(=O)(=O)Nc2cc(C)on2)cc1,absorbance,300 µg/mL,40.5
O=C1O[C@H]([C@@H](O)CO)C(O)=C1O,absorbance,40 µM,41.6
CCN(O)N=Nc1ccc(S(=O)(=O)Nc2onc(C)c2C)cc1,absorbance,60 µg/mL,10.9
COc1cc(C=Cc2cc(-c3ccc(N(C)C)cc3)nc(O)n2)ccc1O,,25 µg/mL,46.6
Cc1ccc(C(C)C)cc1NC(=O)COC(=O)c1ccc(O)cc1,,100 µg/mL,1.7
O=C1O[C@H]([C@@H](O)CO)C(O)=C1O,,25 µg/mL,57.2
Cc1ccc(N(O)N=Nc2ccc(S(=O)(=O)Nc3cc(C)on3)cc2)cc1,absorbance,60 µg/mL,19.9
COc1cc(C=CC(=O)CC(c2ccc([N+](=O)[O-])cc2)n2ccnc2)ccc1O (stereo not drawn),,25 µg/mL,50.7
CCN(O)N=Nc1ccc(S(=O)(=O)Nc2nccs2)cc1,absorbance,240 µg/mL,25.2
Cc1ccc(C(C)C)cc1NC(=O)COC(=O)c1ccc(O)cc1O,,100 µg/mL,2.4
Cc1cccc(N(O)N=Nc2ccc(S(=O)(=O)Nc3cc(C)on3)cc2)c1,absorbance,300 µg/mL,37.1
Cc1ccc(C(C)C)cc1NC(=O)COC(=O)c1cccc(O)c1,,100 µg/mL,25.2
COc1cc(C=CC(=O)CC(c2ccc(N(C)C)cc2)n2ccnc2)ccc1O (stereo not drawn),,100 µg/mL,73.5
Cc1cc(NS(=O)(=O)c2ccc(N=NN(O)c3ccccc3)cc2)no1,absorbance,240 µg/mL,33.7
CC1(C)CC[C@]2(C(=O)O)CC[C@]3(C)C(=CC[C@@H]4[C@@]5(C)CC[C@H](O)C(C)(C)[C@@H]5CC[C@]43C)[C@@H]2C1,,100 µg/mL,95.6
COc1cc(C=Cc2cc(-c3ccccc3)nc(O)n2)ccc1O,,100 µg/mL,73.6
